Experimental data taken from ChEMBL document CHEMBL2390836, “Synthesis and antitumor activities of naturally occurring oleanolic acid triterpenoid saponins and their derivatives” (Eur J Med Chem, 2013).
pIC50: −log10 of the molar value.

Experiments:
Type in all cases: functional, cell-based
A-375 = assay: Cytotoxicity against human A375 cells after 72 hrs by sulforhodamine B assay; settings: A-375, 72 h
Summary of the method: (§1)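 Cells seeded in 96-well plates and exposed in triplicate to a concentration gradient at 37 °C for 72 h. Total protein staining with sulforhodamine B was the read-out. IC50 was calculated by the Logit method from at least three independent experiments.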

HL-60 = assay: Cytotoxicity against human HL60 cells after 72 hrs by MTT assay; settings: HL-60, 72 h
Summary of the method: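 HL-60 human promyelocytic leukemia cells were plated in 96 wells and treated in triplicate with graded concentrations at 37 °C for 72 h. Viability was read by MTT reduction. IC50 was obtained by the Logit method from at least three independent experiments.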

A549 = assay: Cytotoxicity against human A549 cells after 72 hrs by sulforhodamine B assay; settings: A549, 72 h; summary of the method: as §1

SMILES	pIC50 (A-375)	pIC50 (HL-60)	pIC50 (A549)
C[C@@H]1O[C@@H](O[C@H]2[C@H](O[C@H]3CC[C@]4(C)[C@H]5CC=C6[C@@H]7CC(C)(C)CC[C@]7(C(=O)O[C@@H]7O[C@H](CO[C@@H]8O[C@H](CO)[C@@H](O)[C@H](O)[C@H]8O)[C@@H](O)[C@H](O)[C@H]7O)CC[C@@]6(C)[C@]5(C)CC[C@H]4C3(C)C)OC[C@@H](O)[C@@H]2O)[C@H](O)[C@H](O[C@@H]2OC[C@@H](O)[C@H](O)[C@H]2O)[C@H]1O	< 4.70	< 4.70	< 4.70
C[C@@H]1O[C@@H](O[C@H]2[C@H](O[C@H]3CC[C@]4(C)[C@H]5CC=C6[C@@H]7CC(C)(C)CC[C@]7(C(=O)O[C@@H]7O[C@H](CO[C@@H]8O[C@H](CO)[C@@H](O)[C@H](O)[C@H]8O)[C@@H](O)[C@H](O)[C@H]7O)CC[C@@]6(C)[C@]5(C)CC[C@H]4C3(C)C)OC[C@@H](O)[C@@H]2O)[C@H](O)[C@H](O[C@@H]2O[C@H](CO)[C@@H](O)[C@H](O)[C@H]2O)[C@H]1O	< 4.70	< 4.70	< 4.70
CC1(C)CC[C@]2(C(=O)O)CC[C@]3(C)C(=CC[C@@H]4[C@@]5(C)CC[C@H](O[C@@H]6O[C@H](CO)[C@@H](O)[C@H](O)[C@H]6O[C@@H]6O[C@H](CO)[C@@H](O)[C@H](O)[C@H]6O)C(C)(C)[C@@H]5CC[C@]43C)[C@@H]2C1 [ACUTOSIDE A]	4.99	4.90	4.82
COc1cccc2c1C(=O)c1c(O)c3c(c(O)c1C2=O)C[C@@](O)(C(=O)CO)C[C@@H]3O[C@H]1C[C@H](N)[C@H](O)[C@H](C)O1 [DOXORUBICIN]	6.12	6.05	6.25
CC[C@@]1(O)C(=O)OCc2c1cc1n(c2=O)Cc2cc3cc(O)ccc3nc2-1 [HYDROXYCAMPTOTHECIN]	6.82	6.60	6.25
